# Diaph act CS – diaphorase activation or chemical reduction counter-screen. Diaphorase/resazurin coupled assay, resorufin fluorescence, 16 min; active compounds read high; 1 = vehicle wells, 0 = NADH-free wells. activation factor at 20 µM. actives 0.005% (n = 190,000);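 active = diaphorase activity raised at least twofold by the compound at 20 µM; inactive = activation factor below 2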
#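 Material: Clostridium kluyveri diaphorase, purified enzyme; Quantity: enzyme 0.07 U/mL final; Medium: HEPES pH 7.4 buffer with MgCl2 and Tween 20; Dosing: single compound dose of 20 µM, 1% DMSO final; Schedule: 16 min reaction at room temperature; Measured by: red resorufin fluorescence at 544/590 nm excitation/emission.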
# ROMK primary – modulates human ROMK potassium channel activity; P48048; Tet-inducible ROMK, thallium flux fluorescence; actives lie on both sides; B-score at 10 µM; actives 2% (n = 130,000);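 active = signal ratio slope over the read window, or its plate-corrected B-score, at least 3 SD from the plate mean, either direction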;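 also: B-score of the F/F0 ratio slope over 7 to 12 s after thallium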
# KCC2 mod – modulates chloride dependent transport by human KCC2 | actives 2.2% (n = 190,000) | AID 1456 | Q9H2X9 | B-score of Tl+ flux slope (higher = more flux/activation; lower = inhibition) at 10 µM | KCC2 cells, thallium flux FluoZin-2 fluorescence;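 active = thallium flux slope and its plate-corrected score both differing from the plate sample mean at a set confidence after two filtering rounds, in either direction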;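 also: slope of fluorescence scaled to starting intensity during 10 to 20 s after thallium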
# Diaph inh CS – diaphorase inhibition or chemical oxidation counter-screen. inhibition, % at 20 µM. diaphorase resazurin-to-resorufin fluorescence, NADH, 16 min; bacterial (C. kluyveri) enzyme, not human. actives 0.69% (n = 190,000);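 active = primary screen inhibition at 20 µM above a set limit, cut at about 50% in these data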;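 also: plate controls were DMSO with full reaction for no effect and wells lacking NADH for full effect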
#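 Benchmarks: positive control wells lacking NADH, neutral wells with DMSO only. System: bacterial diaphorase enzyme (C. kluyveri). Input: 0.14 U/mL diaphorase, enzyme working solution. Detection: resorufin fluorescence, excitation 544 nm, emission 590 nm. Times: 16-min room-temperature incubation before reading.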
# WT yeast gro inh – growth inhibition of WT yeast, mitochondrial fusion screen; inhibition, % at 10 µM; actives 2.1% (n = 190,000); AID 1362; mitochondrial fusion phenotypic screen, WT strain; in the data active = inhibition above about 58%; tested in S. cerevisiae
# Lmaj promast – Leishmania major promastigote growth inhibition; Leishmania major promastigotes, resazurin fluorescence viability; inhibition, % at 10 µM; actives 9% (n = 200,000); AID 1063; in the data active = inhibition above about 50%;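 also: promastigotes grown with compound for 44 hours at 28 °C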
# Starred values were filed as active, the others as inactive; . = no result shown. Compounds with a hit are over-represented: about 12% of the library has one in this group of screens.
SMILES,Diaph act CS,ROMK primary,KCC2 mod,Diaph inh CS,WT yeast gro inh,Lmaj promast
CC(C)(C)NCCCCOc1ccc(F)cc1,0.9,-0.03,.,7,8,99*
Cc1ccc(/C=C(\C#N)c2nc3ccccc3[nH]2)s1,1,.,.,2,17,23
N/C(=N\N=C\c1ccc2c(c1)OCO2)SC1CC(=O)N(c2ccc(C(=O)O)cc2)C1=O (stereo not given),0.9,-0.4,0.61,11,-7,-3
COc1ccc(CNC(=O)CN(c2cccc([N+](=O)[O-])c2)S(C)(=O)=O)cc1,0.9,-0.83,-0.0014,7,-9,-4
CC(=O)N1CCN(c2nc(N)c(C#N)c(CC#N)c2C#N)CC1,.,.,1.4,.,.,.
CC(C)(C)n1ncc(Oc2ccc(Oc3cnn(C(C)(C)C)c(=O)c3Cl)cc2)c(Cl)c1=O,.,0.35,0.14,.,.,-7
O=c1c2ccc(Cl)cc2nc(-c2cccc(C(F)(F)F)c2)n1O,0.9,1.6,.,13,12,99*
CCOC(=O)N1CCN(C(=O)COc2cccc3c2CCN(Cc2ccccc2F)C3=O)CC1,0.9,-0.28,-1.2,14,5,66*
O=C(c1cccnc1)C1CCCN(Cc2nc(Cc3ccccc3F)no2)C1 (stereo not given),1,0.17,-0.79,-4,-8,15
O=C(CCCN1C(=O)c2cccc3cccc(c23)C1=O)N1CCN(c2ccccc2)CC1,1,.,-0.084,-2,1,43
CCN1C=C(C(=O)OC)C(c2cccc(OC)c2OC)C(C(=O)OC)=C1,1.1,0.41,0.57,-10,-8,-7
Cc1ccc2nc(C)c3c(c2c1)COC3,0.9,-0.43,.,8,22,14
Cc1cc2oc(=O)cc(CN3CCN(S(=O)(=O)c4cccs4)CC3)c2cc1C,0.9,.,-0.25,12,13,81*
CC(C)C[C@@H](CSc1ccc(Br)cc1)N1CCN(CC(C)C)CCC1=O,.,.,-2.5,.,.,.
O=C(c1ccc(F)cc1)N1CCC(c2ccccc2)C1 (stereo not given),.,.,-0.46,.,.,.
O=C(Nc1ccc(NC(=O)C2CCCCC2)nc1)c1ccccn1,1.1,-0.41,-0.84,-7,9,71*
CC(=O)c1c(C(C)=O)c(C)n(-c2ccc(C)c(NC(=O)c3ccccc3Cl)c2)c1C,0.9,.,.,7,-11,53*
C=CCC(COCc1ccccc1)NS(=O)(=O)c1ccccc1Br (stereo not given),.,.,-1.4,.,.,.
COc1ccccc1C(=O)Nc1nnc(-c2ccc(Cl)cc2)o1,.,.,1.4,.,29,.
CCOC(=O)c1c(-c2ccc(C)cc2)csc1NC(=O)CCN1CC(C)OC(C)C1 (stereo not given),0.8,.,-0.18,24,12,98*
Cc1cc(Cl)cc(Cl)c1OCCCCN(C)C,0.8,.,1.4,15,14,86*
COc1ccc(N(C)S(=O)(=O)c2cccc(C(=O)Nc3ccc(-n4cnnn4)cc3)c2)cc1,0.8,.,0.58,18,-12,5
CC(c1ccccc1)N1CCn2c(nc3cc(NC(=O)c4cccs4)ccc32)C1 (stereo not given),0.8,.,.,19,5,99*
Cc1cccc(N(CC(O)CON=C2c3ccccc3-c3ccccc32)S(C)(=O)=O)c1 (stereo not given),0.8,.,-0.41,24,63*,56*
Cc1ncsc1C(=O)Nc1nc2c(s1)CC(C)CC2 (stereo not given),0.9,0.27,-0.15,9,65*,28
SMILES,Diaph act CS,ROMK primary,KCC2 mod,Diaph inh CS,WT yeast gro inh,Lmaj promast
O=C(NC(=S)Nc1ccccc1N1CCOCC1)c1cccs1,0.7,0.24,39*,25,5,48
CC(C)(C)C1(O)CC(C(F)(F)F)=NN1C(=O)CCc1ccccc1 (stereo not given),0.8,-0.17,0.0029,18,4,-1
Cc1cc(C)c(S(=O)(=O)NCCOc2ccccc2)c(C)c1-n1cnnn1,1.2,1.8,-0.86,-15,-9,9
O=C(CN1CCN(c2ccc(F)cc2)CC1)Nc1ccccc1[N+](=O)[O-],0.8,-0.29,-1.5,20,1,-4
CCOC(=O)/C=C/C(=O)Nc1ccc(Oc2ccccc2)cc1,0.8,0.86,-1.5,20,-16,-2
O=C(CN(C(=O)Cn1nnc(-c2cccs2)n1)c1ccc2c(c1)OCCO2)NCc1ccccc1,1,.,-3.1,-4,1,95*
COc1cc(C)ccc1OCCOCCOc1ccc(C)cc1[N+](=O)[O-],0.9,-0.76,-2,12,-13,2
COc1ccc(N2CCN(C(CNS(=O)(=O)c3cccs3)c3cccnc3)CC2)cc1 (stereo not given),0.9,-0.013,.,5,-19,98*
O=C(c1ccc(S(=O)(=O)N2CCCCC2)cc1)N1CCc2ccccc2C1,0.7,-0.54,-1.8,26,0,-2
CCOc1cc(C(=O)OC(C)C(=O)Nc2ncc(Cl)cc2Cl)ccc1OCC(=O)N1CCOCC1 (stereo not given),0.9,.,1.3,13,12,73*
OCCC1CN(Cc2nc3ccccc3s2)CCN1C1CCCC1 (stereo not given),1,-0.52,-0.093,1,4,67*
COc1ccc(NC(=O)Cn2cnc3c(nnn3-c3ccc(C)cc3)c2=O)cc1,1.2,-1.1,0.36,-21,7,-8
Cc1ccc(-c2nc3ncccc3o2)cc1NC(=O)c1ccco1,.,.,1.3,.,.,99*
O=C1CN(C(=O)c2ccco2)C(c2ccccc2)c2cc(Cl)ccc2N1 (stereo not given),0.9,.,1.6,5,-30,17
CN(C)CCCN(C(=O)/C=C/c1cccs1)c1nc2ccc(F)cc2s1,0.9,-0.28,1,13,86*,17
Cc1ccc(N2CCN(CC(O)COc3ccc([N+](=O)[O-])cc3)CC2)cc1 (stereo not given),0.9,-0.58,-0.24,8,15,97*
Cc1nnc(SCc2c(Cl)cccc2[N+](=O)[O-])s1,0.9,-0.5,-0.2,12,-3,80*
Cc1cc(C)cc(N(CC(=O)N/N=C/c2ccncc2)S(=O)(=O)c2ccccc2)c1,0.9,-0.47,-0.83,10,-13,75*
O=C(CN(c1ccccc1)S(=O)(=O)c1ccccc1)N1CCN(Cc2ccc3c(c2)OCO3)CC1,0.8,-0.53,0.37,17,23,72*
CC12CCC(C(=O)N(CSC(=S)N/N=C\c3ccccc3O)C1=O)C2(C)C (stereo not given),0.4,-0.19,13*,57*,35,85*
CC(C)(C)NC(=S)NCc1ccc2c(c1)OCO2,0.9,0.14,-0.2,12,-3,56*
Cc1cc(NC(=O)CCC(=O)N(Cc2cccs2)C(C(=O)NC2CCCC2)c2ccccc2)no1 (stereo not given),0.9,-0.9,-0.0096,6,16,94*
Cc1cccc(Nc2ccccc2C(=O)O)c1C,1.1,.,-0.75,-12,-29,9
c1ccc(CN2CCC(N3CCN(Cc4ccc5c(c4)OCO5)CC3)CC2)cc1,.,.,0.0012,.,.,.
COc1ccc(-n2cc(CNCCN3CCOC3=O)c(-c3ccccc3Cl)n2)cc1,.,.,-0.51,.,.,.

# Compound activity deposited in PubChem by several laboratories.
